From paper PMC2773129 (JACC. Cardiovascular imaging, 2009)
Bridges are numbered along the chain shown (N, C = ends). Roman numbers before positions name the chains, in order. Where no end group is shown, it is not given here. The star is where a group is joined. X1 = O=C(CON=Cc1ccc(F)cc1)*

Experiments:
[1] = Biodistribution by gamma counting of harvested organs; format: in vivo; conditions: mouse, iv, 150 uCi, total radioactivity
Outline: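 Test compound (¹⁸F-labelled peptide, 150 μCi) injected into the tail vein of 6 wild-type mice under isoflurane anaesthesia. Mice were killed at 4 h and perfused with saline. Organs and feces were harvested and counted in a gamma counter. Counts were corrected for decay and residual injection-site activity and expressed as %ID per gram tissue, mean±SEM.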

[2] = test system: atherosclerotic plaques, VCAM-1; assay: Ex vivo uptake of 18F-4V in excised aortas; parameters: species or system mouse
[3] = test system: VCAM-1 expression in atherosclerotic plaques; assay: In vivo PET-CT imaging of aortic root; parameters: species or system mouse; conditions: apoE-/- mice, PET-CT initiated 1 hour after injection, mean±SEM
[4] = test system: infarcted myocardium, VCAM-1; assay: 18F-4V uptake after myocardial infarction; format: in vivo, mouse; conditions: mice 5 days after MI, without antibody blocking
[5] = test system: rejected cardiac allograft, VCAM-1; assay: 18F-4V uptake in heterotopic allograft heart transplant rejection; format: in vivo, mouse; conditions: day 7 after heart transplantation

tissue uptake at 4 h ([1]; aorta): 1.3 ± 0.4 %ID/g
tissue uptake at 4 h ([1]; bone): 1.3 ± 0.4 %ID/g
tissue uptake at 4 h ([1]; esophagus): 1.5 ± 0.5 %ID/g
tissue uptake at 4 h ([1]; fat): 1.7 ± 0.1 %ID/g
dose excreted at 4 h ([1]; feces): 0.2 ± 0.1%
tissue uptake at 4 h ([1]; heart): 0.6 ± 0.2 %ID/g
tissue uptake at 4 h ([1]; kidney): 13.2 ± 2.8 %ID/g
tissue uptake at 4 h ([1]; large intestine): 1.4 ± 0.5 %ID/g
tissue uptake at 4 h ([1]; liver): 3.7 ± 1.1 %ID/g
tissue uptake at 4 h ([1]; lung): 2.2 ± 0.8 %ID/g
tissue uptake at 4 h ([1]; lymph node): 3.7 ± 0.3 %ID/g
tissue uptake at 4 h ([1]; skeletal muscle): 0.7 ± 0.3 %ID/g
tissue uptake at 4 h ([1]; skin): 1.7 ± 0.6 %ID/g
tissue uptake at 4 h ([1]; small intestine): 1.9 ± 0.4 %ID/g
tissue uptake at 4 h ([1]; spleen): 2.1 ± 0.6 %ID/g
tissue uptake at 4 h ([1]; stomach): 1.7 ± 1.1 %ID/g
tissue uptake at 4 h ([1]; thymus): 0.9 ± 0.3 %ID/g
tissue uptake at 4 h ([1]; whole blood): 1.5 ± 0.4 %ID/g
Substance: I: VHPKQHRGGSYKKK(X1) / II: VHPKQHRGGSYK / III: VHPKQHRGGSY / IV: VHPKQHRGGSY (amide I:12-IV:C, I:13-II:C, II:12-III:C) [^18F-4V]
ex vivo %IDGT in murine atheroma ([2]; apoE-/- mice, ex vivo, mean±SEM): 5.9±1.5 %IDGT
uptake in the aortic root, higher in apoE-/- mice compared to wild type ([2]; excised aortas, apoE-/- vs wild-type mice, p < 0.05): 312%
PET signal in murine atheroma (standard uptake value) [3]: 0.31±0.02 SUV
infarct activity to background ratio [4]: 3.1
graft to background ratio after pre-injection of VCAM-1 targeted antibody ([5]; pre-injection with VCAM-1 targeted antibody): 1.4
graft to background ratio ([5]; without antibody blocking): 2.4
